Data on 44 molecules can be found in ChEMBL document CHEMBL1127413, “Cephem sulfones as inactivators of human leukocyte elastase. 5. 7 alpha-Methoxy- and 7 alpha-chloro-1,1-dioxocephem 4-ketones” (J Med Chem, 1994).

The target in one data set is T1, Neutrophil elastase (Homo sapiens, UniProt P08246).
T1 sequence (P08246 whole entry): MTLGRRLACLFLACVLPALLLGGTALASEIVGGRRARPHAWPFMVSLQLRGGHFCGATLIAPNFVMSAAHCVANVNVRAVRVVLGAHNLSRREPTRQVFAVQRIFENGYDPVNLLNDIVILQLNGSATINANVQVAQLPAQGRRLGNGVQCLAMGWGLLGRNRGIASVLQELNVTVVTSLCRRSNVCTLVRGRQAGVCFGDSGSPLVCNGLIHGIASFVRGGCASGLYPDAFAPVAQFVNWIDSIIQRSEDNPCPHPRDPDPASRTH
The experiment in a line: Inhibition constant (steady state) against Human Leukocyte Elastase (HLE). The method, boiled down:
(§1)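 HLE from human sputum, active-site titrated with MeO-Suc-Ala-Ala-Pro-Val-CH2Cl; 1–3 nM active enzyme. […] Substrate and inhibitor concentrations varied to derive kon and Ki(ss).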

A short description of data set [1]: Chemical stability (T1/2 at pH 7.4). Type of data set: physicochemical. Particulars: buffer.
The target in data set [2] is T2, Neutrophil elastase (Homo sapiens) (UniProt P08246).
T2 sequence (whole entry): T1 sequence (P08246 whole entry)
The experiment in a line: Tested for the rate constant against Human Leukocyte Elastase (HLE) inactivation. The method, boiled down: as §1

In data set [3] the target is T2, Neutrophil elastase (Homo sapiens). The experiment in a line: Tested for inhibition of Human Leukocyte Elastase (HLE) in living polymorphonuclear leukocytes. It counts as cell-based. Set-up: scale not given: the % may be the effect or the level left. The procedure, abridged: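 Human PMNs from citrated venous blood, 5 × 10^6 cells/mL, exposed to inhibitor (10 μg per mL, in DMSO) for 15 min at 37 °C, then washed three times. Stimulated with cytochalasin B for 5 min, then fMLP for 15 min. Supernatant elastase assayed with N-acetyl-Ala-Ala-Pro-Ala-7-(4-methyl)coumarylamide, 6 h at 25 °C, fluorescence read; DMSO-only controls.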

One may read the half-life as how long it takes for the measured level to halve. In turn, `CO[C@H]1C(=O)N2C(C(=O)c3ccccc3)=C(CSc3nnnn3C)[C@@H](Sc3nnnn3C)S(=O)(=O)C12` (some centres not stated) yielded a Ki ss on Neutrophil elastase of 55 nM. This molecule had a half-life in data set [1] of 1400 h.
Molecule `CO[C@H]1C(=O)N2C(C(=O)C(C)(C)C)=C(C)[C@@H](Sc3nc(=O)c(=O)[nH]n3C)S(=O)(=O)C12` (some centres not stated) showed a Ki ss on Neutrophil elastase of 26 nM. In data set [1], this molecule had a half-life of 21 h.
In the same order, the values of `CO[C@H]1C(=O)N2C(C(=O)N3CCCC3)=C(CSc3nc(=O)c(=O)[nH]n3C)CS(=O)(=O)C12` (some centres not stated) are 75 nM and 25 h.
In the same order, the values of `CO[C@H]1C(=O)N2C(C(=O)C(C)(C)C)=C(C)[C@@H](OC(=O)c3ccc(CSc4nc(=O)c(=O)[nH]n4C)cc3)S(=O)(=O)C12` (some centres not stated) are 2 nM and 7.5 h.
With `CC(=O)OCC1=C(C(=O)C(C)(C)C)N2C(=O)[C@H](Cl)C2S(=O)(=O)[C@@H]1Sc1nnnn1C` (some centres not stated), the Ki ss at Neutrophil elastase is 140 nM. The same molecule had a half-life in data set [1] of 1.8 h.
In the same order, the values of `CO[C@H]1C(=O)N2C(C(=O)c3ccccc3)=C(C)CS(=O)(=O)C12` (some centres not stated) are 2700 nM and 26 h.
On Neutrophil elastase, `CO[C@H]1C(=O)N2C(C(=O)C(C)(C)C)=C(COC(=O)c3ccccc3)[C@@H](OC(=O)c3ccccc3)S(=O)(=O)C12` (some centres not stated) had a Ki ss of under 2 nM. In data set [1], the half-life is 1.2 h.
In the same order, the values of `CO[C@H]1C(=O)N2C(C(=O)C(C)(C)C)=C(CSc3nnnn3C)[C@@H](OC(=O)c3ccccc3)S(=O)(=O)C12` (some centres not stated) are under 2 nM and 0.7 h.
Consider `CO[C@H]1C(=O)N2C(C(=O)OC(C)(C)C)=C(CSc3ccccn3)CS(=O)(=O)C12` (some centres not stated), for which the Ki ss on Neutrophil elastase is 100 nM. The molecule further showed a half-life in data set [1] of 5.1 h.
Turning to `CC(=O)OCC1=C(C(=O)Cc2ccccc2)N2C(=O)[C@H](Cl)C2S(=O)(=O)C1` (some centres not stated), on Neutrophil elastase, the Ki ss was 100 nM. This molecule had a half-life in data set [1] of 0.2 h.
In the same order, the values of `CO[C@H]1C(=O)N2C(C(=O)C(C)(C)C)=C(C)[C@@H](OC(C)=O)S(=O)(=O)C12` (some centres not stated) are 4 nM and 6.3 h.
Take `CC(=O)CCC1=C(COC(C)=O)CS(=O)(=O)C2[C@@H](Cl)C(=O)N12` (some centres not stated): the half-life in data set [1] was 10 h.
Take `CO[C@H]1C(=O)N2C(C(=O)C(C)(C)C)=C(CSc3nnnn3C)[C@@H](Sc3nnnn3C)S(=O)(=O)C12` (some centres not stated): at Neutrophil elastase, the Ki ss was determined as 93 nM. The molecule also gave a half-life in data set [1] of 31 h.
In the same order, the values of `COC(=O)C1=C(COC(C)=O)CS(=O)(=O)C2[C@@H](Cl)C(=O)N12` (some centres not stated) are 12 nM and 0.9 h.
In the same order, the values of `CC1=C(C(=O)C(C)(C)C)N2C(=O)[C@H](Cl)C2S(=O)(=O)C1` (some centres not stated) are 380 nM and 5.6 h.
`CO[C@H]1C(=O)N2C(C(=O)C(C)(C)C)=C(C)[C@@H](Sc3ccccn3)S(=O)(=O)C12` (some centres not stated) returned a Ki ss on Neutrophil elastase of 10 nM. Further, the half-life in data set [1] was 24 h.
As for `CO[C@H]1C(=O)N2C(C(=O)OC(C)(C)C)=C(CSc3nnnn3C)CS(=O)(=O)C12` (some centres not stated), the Ki ss on Neutrophil elastase is given as 13 nM. This molecule also had a half-life in data set [1] of 3.8 h.
In the same order, the values of `COCC1=C(C(=O)C(C)(C)C)N2C(=O)[C@H](Cl)C2S(=O)(=O)C1` (some centres not stated) are 170 nM and 6.9 h.
In the same order, the values of `CO[C@H]1C(=O)N2C(C(=O)C(C)(C)C)=C(C)[C@@H](Sc3nnnn3C)S(=O)(=O)C12` (some centres not stated) are 8 nM and 18 h.
Turning to `CO[C@H]1C(=O)N2C(C(=O)C(C)(C)C)=C(C)[C@@H](OC(=O)CCC(=O)c3ccccc3)S(=O)(=O)C12` (some centres not stated), the Ki ss at Neutrophil elastase is recorded as under 2 nM. In addition, the half-life in data set [1] was 13 h.
In the same order, the values of `CCC(=O)C1=C(COC(C)=O)CS(=O)(=O)C2[C@@H](Cl)C(=O)N12` (some centres not stated) are 11 nM and 1.1 h.
As for `CC1=C(C(=O)C(C)(C)C)N2C(=O)[C@H](Cl)C2S(=O)(=O)[C@@H]1Sc1nnnn1C` (some centres not stated), the Ki ss at Neutrophil elastase is reported as 300 nM. This molecule had a half-life in data set [1] of 3.2 h.
In the same order, the values of `CO[C@H]1C(=O)N2C(C(=O)C(C)(C)C)=C(C)[C@@H](OC=O)S(=O)(=O)C12` (some centres not stated) are 600 nM and under 0.5 h.
In the same order, the values of `CC1=C(C(=O)c2ccccc2)N2C(=O)[C@H](Cl)C2S(=O)(=O)[C@@H]1Sc1nnnn1C` (some centres not stated) are 270 nM and 4.1 h.
Take `CC(=O)OCC1=C(C(=O)c2ccccc2)N2C(=O)[C@H](Cl)C2S(=O)(=O)C1` (some centres not stated): on Neutrophil elastase, the Ki ss was found to be 12 nM. The half-life in data set [1] was 1.5 h.
The like results for `CO[C@H]1C(=O)N2C(C(=O)c3ccccc3)=C(C)[C@@H](Sc3nnnn3C)S(=O)(=O)C12` (some centres not stated) were, in that order, 1400 nM and 200 h.
The like results for `CO[C@H]1C(=O)N2C(C(=O)C(C)(C)C)=C(C)[C@@H](OC(=O)c3ccccc3)S(=O)(=O)C12` (some centres not stated) were, in that order, under 2 nM and 24 h.
With `CO[C@H]1C(=O)N2C(C(=O)C(C)(C)C)=C(C)CS(=O)(=O)C12` (some centres not stated), the Ki ss at Neutrophil elastase came out at 1300 nM. Also, the half-life in data set [1] was 106 h.
For `CO[C@H]1C(=O)N2C(C(=O)N3CCC[C@H]3C(=O)O)=C(COC(C)=O)CS(=O)(=O)C12` (some centres not stated), the k on in data set [2] was 1800 M⁻¹ s⁻¹. The molecule also had a Ki ss on Neutrophil elastase of 200 nM. In data set [1], this molecule gave a half-life of 18 h.
Molecule `CO[C@H]1C(=O)N2C(C(=O)C(C)(C)C)=C(CSc3nc(=O)c(=O)[nH]n3C)CS(=O)(=O)C12` (some centres not stated) yielded a Ki ss at Neutrophil elastase of 27 nM. In data set [1], this molecule gave a half-life of 16 h.
In the same order, the values of `CO[C@H]1C(=O)N2C(C(=O)C(C)(C)C)=C(C)[C@@H](OC(=O)c3ccc4ccccc4c3)S(=O)(=O)C12` (some centres not stated) are under 2 nM and 33 h.
Consider `CO[C@H]1C(=O)N2C(C(=O)OC(C)(C)C)=C(C)[C@@H](Sc3ccccn3)S(=O)(=O)C12` (some centres not stated), for which the Ki ss at Neutrophil elastase was 180 nM. This molecule showed a half-life in data set [1] of 4.1 h.
In the same order, the values of `CO[C@H]1C(=O)N2C(C(=O)c3ccccc3)=C(CSc3nnnn3C)CS(=O)(=O)C12` (some centres not stated) are 110 nM and 17 h.
Consider `CO[C@H]1C(=O)N2C(C(=O)C(C)(C)C)=C(C)[C@@H](S(=O)(=O)c3ccccc3)S(=O)(=O)C12` (some centres not stated), for which the Ki ss at Neutrophil elastase is 20 nM. The molecule further gave a half-life in data set [1] of 10 h.
In the same order, the values of `Cn1nnnc1SCC1=C(C(=O)C(C)(C)C)N2C(=O)[C@H](Cl)C2S(=O)(=O)C1` (some centres not stated) are 7 nM and 3 h.
In turn, `CC1=C(C(=O)c2ccccc2)N2C(=O)[C@H](Cl)C2S(=O)(=O)C1` (some centres not stated) registered a Ki ss at Neutrophil elastase of 130 nM. Further, in data set [1], the half-life is 2.3 h.
For the molecule `CO[C@H]1C(=O)N2C(C(=O)C(C)(C)C)=C(COC(C)=O)[C@@H](Sc3nnnn3C)S(=O)(=O)C12` (some centres not stated), the Ki ss at Neutrophil elastase is reported as 6 nM. The molecule further gave a half-life in data set [1] of 10 h.
Regarding `CO[C@H]1C(=O)N2C(C(=O)C(C)(C)C)=C(CSc3nnnn3C)CS(=O)(=O)C12` (some centres not stated), the Ki ss at Neutrophil elastase is 34 nM. The half-life in data set [1] was 24 h.
`CO[C@H]1C(=O)N2C(C(=O)C(C)(C)C)=C(C)[C@@H](OC(=O)C(C)(C)C)S(=O)(=O)C12` (some centres not stated) displayed a Ki ss at Neutrophil elastase of under 2 nM. In data set [1], this molecule showed a half-life of 54 h.
On Neutrophil elastase, `CO[C@H]1C(=O)N2C(C(=O)C(C)(C)C)=C(C)[C@@H](Sc3nnc(C)s3)S(=O)(=O)C12` (some centres not stated) registered a Ki ss of 12 nM. The same molecule showed a half-life in data set [1] of 27 h.
The like results for `CO[C@H]1C(=O)N2C(C(=O)C(C)(C)C)=C(COC(C)=O)CS(=O)(=O)C12` (some centres not stated) were, in that order, 11 nM and 14 h.
Molecule `CC(=O)OCC1=C(C(=O)C(C)(C)C)N2C(=O)[C@H](Cl)C2S(=O)(=O)C1` (some centres not stated) came in with a Ki ss on Neutrophil elastase of 4 nM. The same molecule showed a half-life in data set [1] of 3.9 h.
In the same order, the values of `CO[C@H]1C(=O)N2C(C(=O)C(C)(C)C)=C(CSc3ccccn3)CS(=O)(=O)C12` (some centres not stated) are 12 nM and 28 h.
On to `CO[C@H]1C(=O)N2C(C(=O)SCC(NC(=O)OC(C)(C)C)C(=O)OC(c3ccccc3)c3ccccc3)=C(CSc3nnnn3C)CS(=O)(=O)[C@H]12` (some centres not stated), for which, in data set [3], the Activity turned out to be 8%.
